Results taken from ChEMBL document CHEMBL4706681, “New 2-Pyrazoline and Hydrazone Derivatives as Potent and Selective Monoamine Oxidase A Inhibitors” (J Med Chem, 2021).

Columns and labels:
[1] = target: T1, Amine oxidase [flavin-containing] B (Homo sapiens, UniProt P27338); assay: Inhibition of recombinant human MAO-B expressed in baculovirus infected BTI insect cells using p-tyramine as substrate incubated for 30 mins by Amplex red reagent based fluorescence analysis; assay type: cell-based
T1 sequence (P27338 whole entry): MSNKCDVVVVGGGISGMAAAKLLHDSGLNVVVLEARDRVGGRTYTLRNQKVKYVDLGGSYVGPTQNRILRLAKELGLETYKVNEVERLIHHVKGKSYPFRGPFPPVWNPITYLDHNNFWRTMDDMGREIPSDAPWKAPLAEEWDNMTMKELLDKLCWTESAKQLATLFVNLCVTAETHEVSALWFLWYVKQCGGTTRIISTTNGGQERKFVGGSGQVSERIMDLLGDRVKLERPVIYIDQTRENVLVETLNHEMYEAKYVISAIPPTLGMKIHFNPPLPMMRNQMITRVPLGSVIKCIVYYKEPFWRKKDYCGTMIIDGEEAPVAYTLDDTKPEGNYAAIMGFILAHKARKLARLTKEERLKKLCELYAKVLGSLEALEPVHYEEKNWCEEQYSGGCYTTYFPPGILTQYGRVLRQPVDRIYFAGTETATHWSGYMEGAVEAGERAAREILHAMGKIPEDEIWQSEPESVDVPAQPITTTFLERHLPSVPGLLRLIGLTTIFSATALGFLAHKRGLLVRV

[2] = target: T2, Amine oxidase [flavin-containing] A (Homo sapiens, UniProt P21397); assay: Inhibition of recombinant human MAO-A expressed in baculovirus infected BTI insect cells using p-tyramine as substrate incubated for 30 mins by Amplex red reagent based fluorescence analysis
T2 sequence (P21397 whole entry): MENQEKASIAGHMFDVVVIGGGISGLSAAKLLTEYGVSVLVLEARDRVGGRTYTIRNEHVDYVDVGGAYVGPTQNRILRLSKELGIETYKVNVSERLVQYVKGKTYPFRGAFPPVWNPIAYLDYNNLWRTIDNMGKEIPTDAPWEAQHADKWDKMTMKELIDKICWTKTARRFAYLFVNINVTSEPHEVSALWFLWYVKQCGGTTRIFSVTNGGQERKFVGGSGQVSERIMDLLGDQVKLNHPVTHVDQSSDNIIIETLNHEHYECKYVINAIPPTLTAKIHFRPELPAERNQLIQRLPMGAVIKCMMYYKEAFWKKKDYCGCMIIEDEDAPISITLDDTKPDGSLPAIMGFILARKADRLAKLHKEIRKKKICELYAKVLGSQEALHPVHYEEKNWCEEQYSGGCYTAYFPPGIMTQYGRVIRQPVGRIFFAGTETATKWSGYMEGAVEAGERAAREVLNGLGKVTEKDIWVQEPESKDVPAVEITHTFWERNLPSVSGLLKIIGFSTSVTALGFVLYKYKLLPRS

[3] = Selectivity index, ratio of Ki for inhibition of recombinant human MAO-A to Ki for inhibition of recombinant human MAO-B using p-tyramine as substrate
[4] = target: T2, Amine oxidase [flavin-containing] A; assay: Reversible inhibition of human MAO-A assessed as residual enzyme activity at 4 fold IC50 incubated for 15 mins and measured 24 hrs post dialysis by dialysis method relative to control; conditions: 24.25 h, time 1455 min
Outline: (§1)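 Dialysed (MWCO 12 000) at 4 °C for 24 h against 100 mM potassium phosphate pH 7.4, 5% sucrose, buffer changed twice. Dialysed and undialysed mixtures assayed together; residual activity from triplicates.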

[5] = Cytotoxicity against human HepG2 cells assessed as cell viability at 30 uM incubated for 2 hrs by MTT assay relative to control; assay type: cell-based; conditions: read-out: Activity
Outline: (§2)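 HepG2 human hepatoma cells; viability read by MTT assay, with 0.1% DMSO as vehicle control. Viability given as % of control, mean ± SEM (n = 3); p < 0.05 taken as significant.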

[6] = target: T2, Amine oxidase [flavin-containing] A; assay: Reversible inhibition of human MAO-A assessed as residual enzyme activity at 4 fold IC50 incubated for 15 mins and measured before dialysis by dialysis method relative to control; outline: as §1
[7] = Cytotoxicity against human HepG2 cells assessed as cell viability at 15 uM incubated for 2 hrs by MTT assay relative to control; assay type: cell-based; conditions: read-out: Activity; outline: as §2
[8] = Cytotoxicity against human HepG2 cells assessed as cell viability at 7.5 uM incubated for 2 hrs by MTT assay relative to control; assay type: cell-based; conditions: read-out: Activity; outline: as §2
[9] = target: T1, Amine oxidase [flavin-containing] B; assay: Reversible inhibition of human MAO-B assessed as residual enzyme activity at 4 fold IC50 incubated for 15 mins and measured before dialysis relative to control; outline: as §1
[10] = target: T1, Amine oxidase [flavin-containing] B; assay: Reversible inhibition of human MAO-B assessed as residual enzyme activity at 4 fold IC50 incubated for 15 mins and measured 24 hrs post dialysis relative to control; conditions: 24.25 h, time 1455 min; outline: as §1
[11] = Permeability of compound in PBS/EtOH buffer (70:30) at 25 ug/ml incubated for 16 hrs by UV plate reader based PAMPA-BBB

| Ki [1] [µM] | Ki [2] [µM] | Ratio Ki [3] | SMILES | other results |
| --- | --- | --- | --- | --- |
| 16.6 | 0.011 | 6.65 10^-4No_unit | COc1ccccc1C(/C=C/c1ccccc1Cl)=N/NC(=O)Cn1c(=O)oc2ccc(C)cc21 |  |
| 2.55 | 0.12 | 0.05 | COc1cccc(C2=NN(C(=O)Cn3c(=O)oc4ccc(Cl)cc43)C(c3ccccc3Cl)C2)c1 (centres undefined) |  |
| 8000 | 1.55 | 1.94 10^-4No_unit | COc1ccc(C2=NN(C(=O)Cn3c(=O)oc4ccc(Cl)cc43)C(c3cccc(OC)c3OC)C2)cc1 (centres undefined) |  |
| 52 | 0.266 | 0.005 | COc1cccc(C2CC(c3ccc(C)cc3)=NN2C(=O)Cn2c(=O)oc3ccc(C)cc32)c1OC (centres undefined) |  |
| 35 | 0.001 | 3.43 10^-5No_unit | COc1ccc(C(/C=C/c2ccccc2Cl)=N/NC(=O)Cn2c(=O)oc3ccccc32)cc1 |  |
| 9 | 0.011 | 0.001 | COc1ccc(C2=NN(C(=O)Cn3c(=O)oc4ccccc43)C(c3ccccc3)C2)cc1 (centres undefined) |  |
| 8.95 | 0.004 | 0.000446 | Cc1ccc(C2CC(c3ccccc3)=NN2C(=O)Cn2c(=O)oc3ccccc32)cc1 (centres undefined) |  |
| 0.4 | 0.018 | 0.045 | COc1ccc(C2=NN(C(=O)Cn3c(=O)oc4ccc(C)cc43)C(c3ccccc3Cl)C2)cc1 (centres undefined) |  |
| 1.95 | 0.004 | 0.002 | COc1ccc(C2=NN(C(=O)Cn3c(=O)oc4ccc(Cl)cc43)C(c3ccccc3)C2)cc1 (centres undefined) |  |
| 120 | 0.028 | 2.32 10^-4No_unit | COc1cccc(C2CC(c3ccc(C)cc3)=NN2C(=O)Cn2c(=O)oc3ccccc32)c1OC (centres undefined) |  |
| 60 | 0.004 | 6.66 10^-5No_unit | COc1ccccc1C(/C=C/c1ccccc1Cl)=N/NC(=O)Cn1c(=O)oc2ccccc21 |  |
| 5.55 | 0.019 | 0.003 | Cc1ccc(C2=NN(C(=O)Cn3c(=O)oc4ccccc43)C(c3ccccc3)C2)cc1 (centres undefined) |  |
| 21.3 | 0.005 | 2.35 10^-4No_unit | COc1cccc(C2CC(c3ccccc3)=NN2C(=O)Cn2c(=O)oc3ccc(C)cc32)c1 (centres undefined) |  |
| 41.3 | 0.17 | 0.004 | COc1ccc(C2CC(c3ccccc3)=NN2C(=O)Cn2c(=O)oc3ccc(C)cc32)cc1OC (centres undefined) |  |
| 11 | 0.05 | 0.005 | COc1ccccc1C1=NN(C(=O)Cn2c(=O)oc3ccc(Cl)cc32)C(c2ccccc2Cl)C1 (centres undefined) |  |
| 9.27 | 0.001 | 1.08 10^-4No_unit | COc1ccccc1C(/C=C/c1ccccc1Cl)=N/NC(=O)Cn1c(=O)oc2ccc(Cl)cc21 | Papp at 16 h, 25 ug/ml [11]: 14 ×10⁻⁶ cm/s; Activity [4]: 93.26%; viability at 2 h, 30 µM [5]: 87.4%; Activity [6]: 21.91%; viability at 2 h, 15 µM [7]: 90.6%; viability at 2 h, 7.5 µM [8]: 92.1%; Activity [9]: 77.22%; Activity [10]: 93.41% |
| 25.6 | 0.065 | 0.003 | COc1ccc(C2=NN(C(=O)Cn3c(=O)oc4ccc(Cl)cc43)C(c3ccccc3Cl)C2)cc1 (centres undefined) |  |
| 1.15 | 0.013 | 0.011 | COc1ccccc1C1=NN(C(=O)Cn2c(=O)oc3ccccc32)C(c2ccccc2Cl)C1 (centres undefined) |  |
| 7.5 | 0.06 | 0.008 | COc1cccc(C2=NN(C(=O)Cn3c(=O)oc4ccccc43)C(c3ccccc3Cl)C2)c1 (centres undefined) |  |

| Ki [1] [µM] | Ki [2] [µM] | Ratio Ki [3] | SMILES | other results |
| --- | --- | --- | --- | --- |
| 7.5 | 0.8 | 0.107 | COc1ccc(C2=NN(C(=O)Cn3c(=O)oc4ccc(C)cc43)C(c3ccccc3)C2)cc1 (centres undefined) |  |
| 24.3 | 0.011 | 4.52 10^-4No_unit | COc1cccc(C2=NN(C(=O)Cn3c(=O)oc4ccc(C)cc43)C(c3ccccc3Cl)C2)c1 (centres undefined) |  |
| 5.22 | 0.008 | 0.002 | Cc1ccc(C2CC(c3ccccc3)=NN2C(=O)Cn2c(=O)oc3ccc(C)cc32)cc1 (centres undefined) |  |
| 255 | 0.125 | 4.9 10^-4No_unit | COc1ccc(C2=NN(C(=O)Cn3c(=O)oc4ccccc43)C(c3cccc(OC)c3OC)C2)cc1 (centres undefined) |  |
|  |  |  | CCn1cc(C(=O)O)c(=O)c2cc(F)c(N3CCNC(C)C3)c(F)c21 (centres undefined) [LOMEFLOXACIN] | Papp at 16 h, 25 ug/ml [11]: 0.99 ×10⁻⁶ cm/s |
| 91.3 | 0.51 | 0.006 | COc1cccc(C2CC(c3ccc(C)cc3)=NN2C(=O)Cn2c(=O)oc3ccc(Cl)cc32)c1OC (centres undefined) |  |
| 1 | 0.985 | 0.985 | COc1cccc(C2CC(c3ccccc3)=NN2C(=O)Cn2c(=O)oc3ccc(Cl)cc32)c1 (centres undefined) |  |
| 2.75 | 0.001 | 7.27 10^-5No_unit | COc1ccccc1/C=C/C(=N\NC(=O)Cn1c(=O)oc2ccc(Cl)cc21)c1ccccc1 | Papp at 16 h, 25 ug/ml [11]: 14.6 ×10⁻⁶ cm/s; Activity [4]: 92.24%; viability at 2 h, 30 µM [5]: 87.7%; Activity [6]: 19.55%; viability at 2 h, 15 µM [7]: 89%; viability at 2 h, 7.5 µM [8]: 91.3%; Activity [9]: 77.29%; Activity [10]: 97% |
| 54 | 0.012 | 2.22 10^-4No_unit | COc1ccccc1C(/C=C/c1ccccc1)=N/NC(=O)Cn1c(=O)oc2ccc(C)cc21 |  |
| 19 | 0.001 | 5.26 10^-5No_unit | O=C(Cn1c(=O)oc2ccccc21)N/N=C(\C=C\c1ccccc1)c1ccccc1 |  |
| 29 | 0.05 | 0.002 | Cc1ccc(C2=NN(C(=O)Cn3c(=O)oc4ccc(C)cc43)C(c3ccccc3)C2)cc1 (centres undefined) |  |
|  |  |  | NCCc1ccc(O)c(O)c1 [DOPAMINE] | Papp at 16 h, 25 ug/ml [11]: 0.32 ×10⁻⁶ cm/s |
| 8.55 | 0.04 | 0.005 | Cc1ccc(C2CC(c3ccccc3)=NN2C(=O)Cn2c(=O)oc3ccc(Cl)cc32)cc1 (centres undefined) |  |
|  |  |  | C[C@]12CC[C@@H]3c4ccc(O)cc4CC[C@H]3[C@@H]1CC[C@@H]2O [ESTRADIOL] | Papp at 16 h, 25 ug/ml [11]: 9.99 ×10⁻⁶ cm/s |
| 55.6 | 0.02 | 3.6 10^-4No_unit | Cc1ccc(C2=NN(C(=O)Cn3c(=O)oc4ccc(Cl)cc43)C(c3ccccc3)C2)cc1 (centres undefined) |  |
| 50.2 | 3 | 0.06 | COc1ccc(C2CC(c3ccccc3)=NN2C(=O)Cn2c(=O)oc3ccc(Cl)cc32)cc1OC (centres undefined) |  |
| 8.9 | 0.001 | 1.12 10^-4No_unit | COc1cccc(/C=C/C(=N\NC(=O)Cn2c(=O)oc3ccccc32)c2ccccc2)c1 |  |
| 15.9 | 0.308 | 0.019 | COc1ccccc1C1=NN(C(=O)Cn2c(=O)oc3ccc(C)cc32)C(c2ccccc2Cl)C1 (centres undefined) |  |

| SMILES | Ki [1] [µM] | Ki [2] [µM] | Ratio Ki [3] | other results |
| --- | --- | --- | --- | --- |
| NCCNC(=O)c1ccc(Cl)cn1 [LAZABEMIDE] |  | > 250 |  | Activity [4]: 97%; viability at 2 h, 30 µM [5]: 85.6%; Activity [6]: 11%; viability at 2 h, 15 µM [7]: 89.7%; viability at 2 h, 7.5 µM [8]: 92.4%; Activity [9]: 89%; Activity [10]: 99% |
